Published values gathered from unrelated publications.
Compare with care: the assays were run in different laboratories.
Organism: Plasmodium falciparum
Read-out: parasite growth

Structure (SMILES)	assay	system	setting	IC50 [µM]
COC1=CC(c2ccc[nH]2)=N/C1=C\c1[nH]c(Cc2ccc(OC(F)(F)F)cc2)cc1Cc1ccc(OC(F)(F)F)cc1	SYBR Green	D6	72 h, blood stage	0.0252
CCCCCCCCNC(C)C(O)c1ccc(SC(C)C)cc1 (stereo not drawn)		NF54	blood stage	0.0726
N=C(CC(O)c1cc2c(F)cc(F)cc2c2cc(C(F)(F)F)ccc12)Nc1ccc(F)c(F)c1 (stereo not drawn)	ELISA	3D7	72 h, blood stage	0.0072
CC1=C(C)/C(=C/c2cc(Cc3ccc(Cl)cc3)c(C)[nH]2)N=C1c1ccc[nH]1	SYBR Green	D6	72 h, blood stage	0.602
Cc1ccc(N(CC2=NCCN2)c2cccc(O)c2)cc1		NF54	blood stage	36.6
CCC1=C(CC)/C(=C/c2cc(Cc3ccc(OC(F)(F)F)cc3)c(C)[nH]2)N=C1c1ccc[nH]1	SYBR Green	D6	72 h, blood stage	0.265
N=C(CC(O)c1nc2ccccc2c2ccc(Br)cc12)Nc1ccc(F)cc1 (stereo not drawn)	ELISA	DD2	72 h, drug-resistant strain, blood stage	0.0463
CCCCCCOc1ccc2c(=O)c3c([nH]c2c1)CCCC3	SYBR Green	D6	72 h, blood stage	0.000447
N=C(CC(O)c1cc2cccnc2c2cccnc12)Nc1ccc(F)cc1 (stereo not drawn)	ELISA	DD2	72 h, drug-resistant strain, blood stage	8.78
CC1=C(C)/C(=C/c2[nH]c(Cc3ccc(OC(F)(F)F)cc3)cc2Cc2ccc(OC(F)(F)F)cc2)N=C1c1ccc[nH]1	SYBR Green	D6	72 h, blood stage	1.3
N=C(CC(O)c1nc2ccccc2c2ccccc12)Nc1ccc(F)cc1 (stereo not drawn)	ELISA	DD2	72 h, drug-resistant strain, blood stage	0.0892
CO[C@H]1/C=C/O[C@@]2(C)Oc3c(C)c(O)c4c(O)c(c(/C=N/N5CCN(C)CC5)c(O)c4c3C2=O)NC(=O)/C(C)=C\C=C\[C@H](C)[C@H](O)[C@@H](C)[C@@H](O)[C@@H](C)[C@H](OC(C)=O)[C@@H]1C		NF54	blood stage	0.9
Cc1ccc(N(c2ccc(NC(=O)CN(C)c3ccccc3N3CCCC3=O)cc2)C(C)C)cc1	SYBR Green	DD2	blood stage	0.00274
CNCC[C@H](Oc1cccc2ccccc12)c1cccs1	SYBR Green	3D7	blood stage	0.233
COC1=CC(c2ccc[nH]2)=N/C1=C\c1[nH]c(C(=O)O)cc1Cc1ccc(OC(F)(F)F)cc1	SYBR Green	D6	72 h, blood stage	> 2.5
